Experiment [1] relates to HT1080 cells. Description: Luminescent cell viability assay. The experiment is classed as cell-based, human. The note with it: ratio of 72 h IC50 values, WI-38 = 1.0. The gist of the method: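 HeLa, HT1080, U2OS and WI-38 cells were grown in DMEM with 10% FCS. Cells were plated at 4000 per well and left 24 h, then serially diluted test compound (0–40 μM) was added. Viability was read by CellTiter-Glo luminescence after 72 h, 20 min after reagent addition at rt, in triplicate. IC50 values were determined separately for HT1080 and for WI-38.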

Experiment [2] relates to HT1080 cells. The experiment can be described thus: β-Galactosidase senescence assay. The note with it: HT1080, 8 days of incubation at respective IC50. The experiment is classed as cell-based, human. Put shortly:
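HT1080 cells were treated 4 d with test compound at its IC50, or untreated, then reseeded at 4000 per chamber-slide well for another 4 d of treatment. Cells were fixed in 2% formaldehyde/0.2% glutaraldehyde for 15 min. They were stained 16 h at 37 °C with 1 mg ml−1 X-gal in pH 6.0 citrate/phosphate buffer containing ferro/ferricyanide for senescence-associated β-galactosidase.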

Experiment [3] deals with telomeric 3′ G-overhang in HT1080 cells. The experiment can be described thus: Non-denaturing hybridization assay of telomeric G-overhang. It counts as cell-based, human. The note with it: HT1080, respective IC50, time course of 12 days.
For experiment [4], the system named is HeLa, HT1080, U2OS and WI-38 cells. The experiment can be described thus: Luminescent cell viability assay, panel of four human cell lines. It counts as cell-based. Conditions: 3 days of exposure; concentrations up to 40 µM.
The test system of experiment [5] is human telomeric G-quadruplex-forming sequence (H-Telo). Description: FRET-melting assay, H-Telo. The experiment is classed as binding. Conditions: 1 µM compound, 200 nM oligonucleotide, 60 mM potassium cacodylate pH 7.4. Put shortly:
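Dual FAM/TAMRA-labelled H-Telo oligonucleotide was annealed at 400 nM (94 °C for 10 min, then cooled to rt at 0.1 °C min−1). It was mixed with test compound in 60 mM potassium cacodylate, pH 7.4, at 200 nM final oligonucleotide. Fluorescence was read with excitation at 483 nm and emission at 533 nm. Melting-temperature shift was measured in triplicate.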

Experiment [6] deals with HT1080 cells. Description: Long-term growth assay. The note with it: HT1080, incubated at respective IC50 over 30 days. The experiment is classed as cell-based, human. Put shortly: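 HT1080 cells were seeded at 300000 per T-25 flask with test compound at its IC50, or untreated. Every 3–4 days cells were split, counted with a haemocytometer and reseeded at 300000. Population doublings were calculated as PD = ln(n1/n2)/ln2 and run in triplicate. Dead cells were counted at each time point by trypan blue exclusion.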

`NCCOc1cc(C(=O)Nc2cc(OCCN)c3ccccc3n2)nc(C(=O)Nc2cc(OCCN)c3ccccc3n2)c1` [Compound 1, pyridostatin]: in the experiment on HT1080 cells [1], the “Selectivity ratio HT1080 over WI-38” value is recorded as 18.5.
Turning to `NCCOc1cc(C(=O)Nc2cc(OCCN3CCCC3)c3ccccc3n2)nc(C(=O)Nc2cc(OCCN3CCCC3)c3ccccc3n2)c1` [Compound 9], the “Senescent cells (β-galactosidase staining)” value (shortened to “Senescent cells”) with HT1080 cells [2] is “presence of senescent cells”.
With `O=C(Nc1cc(OCCN2CCCC2)c2ccccc2n1)c1cc(OCCN2CCCC2)cc(C(=O)Nc2cc(OCCN3CCCC3)c3ccccc3n2)n1` [Compound 10], in the experiment on HT1080 cells [2], the “Senescent cells” value is on record as “presence of senescent cells”. Also, in experiment [3], the “Kinetics of G-overhang degradation (in words)” value is given as “most potent to induce an early effect”.
Take `COc1cc(C(=O)Nc2cc(OC)c3ccccc3n2)nc(C(=O)Nc2cc(OC)c3ccccc3n2)c1` [Compound 14]: the “Growth inhibition against the panel of cell lines (in words)” value in experiment [4] is on record as “did not exhibit growth inhibitory properties”.
With `O=C(Nc1cc(OCCN2CCCC2)c2ccccc2n1)c1cc(Cl)cc(C(=O)Nc2cc(OCCN3CCCC3)c3ccccc3n2)n1` [Compound 17], the “Senescent cells” value in the experiment on HT1080 cells [2] is “presence of senescent cells”. The “Kinetics of G-overhang degradation (in words)” value in experiment [3] is reported as “most potent to induce an early effect”.
In the case of `NCCOc1cc(NC(=O)c2cc(OCc3ccc(F)cc3)cc(C(=O)Nc3cc(OCCN)c4ccccc4n3)n2)nc2ccccc12` [Compound 20], the “FRET ΔTm, H-Telo” value in experiment [5] was 8.8 K. The “Exposure time after which flattening of the population doubling curve started” value with HT1080 cells [6] was determined as 19 days.
On to `O=C(Nc1cc(OCCN2CCCC2)c2ccccc2n1)c1cc(OCc2ccc(F)cc2)cc(C(=O)Nc2cc(OCCN3CCCC3)c3ccccc3n2)n1` [Compound 21], for which, in experiment [5], the “FRET ΔTm, H-Telo” value was found to be 4.3 K.

Source of the values: article PMC3700226 (Organic & Biomolecular Chemistry, 2012).
